Activity calls are given as the source filed them. The rule behind the calls is not given here. Starred links: 1 amine or outer side, 2 acyl side, 3 side chain; linkers in the order of their positions; H or OH if unused. Non-standard residues stand in square brackets, D forms with d. Residues, ends and D or L forms follow the SMILES beside them. *: point of attachment. NH(CH2CH2O)2CH2CH2NHBiotin = O=C(CCCC[C@@H]1SC[C@@H]2NC(=O)N[C@@H]21)NCCOCCOCCN*; Octanoyl(2R-Me,7,8-dehydro) = C=CCCCC[C@@H](C)C(=O)*; Oct7ynoyl(2R-Me) = C#CCCCC[C@@H](C)C(=O)*; X2 = CN(C)c1ccc2c(CC(=O)*)cc(=O)oc2c1; NMeAEEA = CN(CCOCCOCC(=O)[*:2])[*:1]; Ethylenediamine = C(CN[*:2])N[*:1]; NMeF = CN[C@@H](Cc1ccccc1)C(=O)O; X4 = CC(=O)CCCC[C@@H](C)C(=O)*; Oct(7)enoyl = C=CCCCCCC(=O)*; Oct(7)ynoyl = C#CCCCCCC(=O)*; NMeV = CN[C@H](C(=O)O)C(C)C; Hept6ynoyl = C#CCCCCC(=O)*; X5 = COC(=O)CCCCCCCCN(C)*; NMeA = CN[C@@H](C)C(=O)O; X6 = COC(=O)COCCOCCN(C)*; X3 = C=CCCCCC(=O)*
How the values were obtained:
[1] = Cytotoxicity against african green monkey Vero cells; type: cell-based; details: chlorocebus sabaeus, read-out: LD50 (the source's name)
[2] = tested on: Trypanosoma brucei brucei; assay: Antiparasitic activity against Trypanosoma brucei brucei 427-221 assessed as growth inhibition after 48 hrs by cellTiter-Glo assay; type: functional, organism-based; details: 427-221, 48 h
How it was run: (§1)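 T. b. brucei 427-221 was grown at 37 °C and 5% CO2 in HMI-9 with 10% FBS, 10% Serum Plus and penicillin/streptomycin, then seeded at 2×10^4/mL. Compounds were serially diluted in DMSO (1% final) and exposed for 48 h. Viability was read by CellTiter-Glo ATP luminescence. Percent inhibition was normalized to thimerosal (2 µM final) and DMSO controls, and IC50 was derived by curve fitting.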

[3] = Selectivity index, ratio of LD50 for african green monkey Vero cells to IC50 for Trypanosoma brucei brucei 427-221; type: toxicity, cell-based; details: read-out: Ratio LD50/IC50
[4] = Drug uptake in neomycin-untreated zebrafish embryo neuromast at 250 uM after 3 hrs by confocal microscopic analysis; type: ADME, tissue-based, Danio rerio; details: in vivo
How it was run: (§2)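 Zebrafish embryos were pretreated 1 h with neomycin 500 µM or with medium only. Both groups were then exposed to fluorescent probe (250 µM), fluorophore control (250 µM) or no compound for 3 h, and localization was imaged by confocal microscopy.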

Danio rerio [5] = species on record: Danio rerio; assay: Drug uptake in 48 hrs post fertilized zebrafish embryo lateral line at 1 to 270 uM after 3 hrs by confocal microscopic analysis; type: ADME, organism-based; details: in vivo
How it was run: (§3)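 Zebrafish embryos at 48 and 120 h post fertilization were incubated with fluorescent probe or fluorophore control in methylene blue-free egg water at 270, 90, 30 and 0 µM, three embryos per treatment. Localization was imaged by confocal microscopy after 3 h.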

[6] = Drug uptake in 120 hrs post fertilized zebrafish embryo intestinal tract at 1 to 270 uM after 3 hrs by confocal microscopic analysis; type: ADME, Danio rerio; details: in vivo; how it was run: as §3
Leishmania donovani = assay: Antiparasitic activity against Leishmania donovani assessed as growth inhibition; type: functional, organism-based
Trypanosoma brucei = assay: Antiparasitic activity against Trypanosoma brucei assessed as growth inhibition; type: functional, organism-based; how it was run: as §1
[7] = Drug uptake in neomycin-treated zebrafish embryo neuromast at 250 uM after 3 hrs by confocal microscopic analysis; type: ADME, tissue-based, Danio rerio; details: in vivo; how it was run: as §2
Danio rerio [8] = species on record: Danio rerio; assay: Drug uptake in 120 hrs post fertilized zebrafish embryo lateral line at 250 to 500 uM after 3 hrs by confocal microscopic analysis; type: ADME, organism-based; details: in vivo
[9] = tested on: Trypanosoma brucei brucei; assay: Antiparasitic activity against Trypanosoma brucei brucei 427-221 assessed as growth inhibition up to 50 uM after 48 hrs by cellTiter-Glo assay; type: functional, organism-based; how it was run: as §1

Row | Compound | CC50 [1] | IC50 [2] | selectivity ratio [3] | also measured
1 | CC(=O)CCCC[C@@H](C)C(=O)N(C)[C@H](C(=O)N(C)[C@H](C(=O)N[C@H](C(=O)N(C)[C@@H](C)C(=O)N(C)[C@@H](Cc1ccccc1)C(N)=O)C(C)C)C(C)C)C(C)C [ALMIRAMIDE A] (X4-[NMeV][NMeV]V[NMeA][NMeF]-NH2) | 113 µM | – | – | –
2 | C#CCCCC[C@@H](C)C(=O)N(C)[C@H](C(=O)N(C)[C@H](C(=O)N[C@H](C(=O)N(C)[C@@H](C)C(=O)N(C)[C@@H](Cc1ccccc1)C(N)=O)C(C)C)C(C)C)C(C)C [ALMIRAMIDE B] ({Oct7ynoyl(2R-Me)}-[NMeV][NMeV]V[NMeA][NMeF]-NH2) | 52.3 µM | 6000 nM | 8.7 | –
3 | C#CCCCCC(=O)N(C)[C@H](C(=O)N(C)[C@H](C(=O)N(C)[C@H](C(=O)N(C)[C@@H](C)C(=O)N(C)[C@@H](Cc1ccccc1)C(=O)O)C(C)C)C(C)C)C(C)C (Hept6ynoyl-[NMeV][NMeV][NMeV][NMeA][NMeF]-OH) | 281 µM | > 13700 nM | – | –
4 | CN(C)c1ccc2c(CC(=O)NCCNC(=O)CCc3ccccc3)cc(=O)oc2c1 | – | – | – | Drug uptake [4]: Not Active; Drug uptake (Danio rerio [5]): Active; Drug uptake [6]: Active
5 | C=CCCCCCC(=O)N(C)[C@H](C(=O)N(C)[C@H](C(=O)N(C)[C@H](C(=O)N(C)[C@@H](C)C(=O)N(C)[C@@H](Cc1ccccc1)C(=O)N(C)CCOCCOCC(=O)OC)C(C)C)C(C)C)C(C)C ({Oct(7)enoyl}-[NMeV][NMeV][NMeV][NMeA][NMeF]-X6) | – | 3500 nM | – | –
6 | C#CCCCCC(=O)N(C)[C@H](C(=O)N(C)[C@H](C(=O)N(C)[C@H](C(=O)N(C)[C@@H](C)C(=O)N(C)[C@@H](Cc1ccccc1)C(=O)N(C)C)C(C)C)C(C)C)C(C)C (Hept6ynoyl-[NMeV][NMeV][NMeV][NMeA][NMeF]-NMe2) | 156 µM | 1300 nM | 120 | –
7 | C=CCCCCCC(=O)N(C)[C@H](C(=O)N(C)[C@H](C(=O)N(C)[C@H](C(=O)N(C)[C@@H](C)C(=O)N(C)[C@@H](Cc1ccccc1)C(=O)N(C)C)C(C)C)C(C)C)C(C)C ({Oct(7)enoyl}-[NMeV][NMeV][NMeV][NMeA][NMeF]-NMe2) | 23.8 µM | 600 nM | 40 | IC50 (Leishmania donovani): 2.7 µM
8 | NCCCC(N)(C(=O)O)C(F)F (stereo unspecified) [EFLORNITHINE] | – | – | – | IC50 (Trypanosoma brucei): 59000 nM
9 | C=CCCCCCC(=O)N(C)[C@H](C(=O)N(C)[C@H](C(=O)N(C)[C@H](C(=O)N(C)[C@@H](C)C(=O)N(C)[C@@H](Cc1ccccc1)C(=O)N(C)CCOCCOCC(=O)NCCNC(=O)Cc1cc(=O)oc2cc(N(C)C)ccc12)C(C)C)C(C)C)C(C)C ({Oct(7)enoyl}-[NMeV][NMeV][NMeV][NMeA][NMeF][NMeAEEA]-{Ethylenediamine-X2}) | – | – | – | Drug uptake [4]: Active; Drug uptake (Danio rerio [5]): Active; Drug uptake [6]: Active; Drug uptake [7]: Not Active; Drug uptake (Danio rerio [8]): Active
10 | C#CCCCCCC(=O)N(C)[C@H](C(=O)N(C)[C@H](C(=O)N(C)[C@H](C(=O)N(C)[C@@H](C)C(=O)N(C)[C@@H](Cc1ccccc1)C(=O)O)C(C)C)C(C)C)C(C)C ({Oct(7)ynoyl}-[NMeV][NMeV][NMeV][NMeA][NMeF]-OH) | > 68.9 µM | 10300 nM | > 6.7 | –
11 | C=CCCCCC(=O)N(C)[C@H](C(=O)N(C)[C@H](C(=O)N(C)[C@H](C(=O)N(C)[C@@H](C)C(=O)N(C)[C@@H](Cc1ccccc1)C(=O)N(C)C)C(C)C)C(C)C)C(C)C (X3-[NMeV][NMeV][NMeV][NMeA][NMeF]-NMe2) | 93.1 µM | 600 nM | 160 | IC50 (Leishmania donovani): 6.7 µM
12 | N=C(N)c1ccc(OCCCCCOc2ccc(C(=N)N)cc2)cc1 [PENTAMIDINE] | – | – | – | IC50 (Trypanosoma brucei): 30 nM
13 | C#CCCCCCC(=O)N(C)[C@H](C(=O)N(C)[C@H](C(=O)N(C)[C@H](C(=O)N(C)[C@@H](C)C(=O)N(C)[C@@H](Cc1ccccc1)C(=O)OC)C(C)C)C(C)C)C(C)C ({Oct(7)ynoyl}-[NMeV][NMeV][NMeV][NMeA][NMeF]-OMe) | 27 µM | 600 nM | 45 | –
14 | C=CCCCCC(=O)N(C)[C@H](C(=O)N(C)[C@H](C(=O)N(C)[C@H](C(=O)N(C)[C@@H](C)C(=O)N(C)[C@@H](Cc1ccccc1)C(=O)OC)C(C)C)C(C)C)C(C)C (X3-[NMeV][NMeV][NMeV][NMeA][NMeF]-OMe) | 24.7 µM | 600 nM | 41 | –
15 | C=CCCCCCC(=O)N(C)[C@H](C(=O)N(C)[C@H](C(=O)N(C)[C@H](C(=O)N(C)[C@@H](C)C(=O)N(C)[C@@H](Cc1ccccc1)C(=O)NCCOCCOCCNC(=O)CCCC[C@@H]1SC[C@@H]2NC(=O)N[C@@H]21)C(C)C)C(C)C)C(C)C ({Oct(7)enoyl}-[NMeV][NMeV][NMeV][NMeA][NMeF]-{NH(CH2CH2O)2CH2CH2NHBiotin}) | – | – | – | IC50 (Leishmania donovani): 9.9 µM
16 | Cc1ccc(C(=O)Nc2ccc(S(=O)(=O)O)c3cc(S(=O)(=O)O)cc(S(=O)(=O)O)c23)cc1NC(=O)c1cccc(NC(=O)Nc2cccc(C(=O)Nc3cc(C(=O)Nc4ccc(S(=O)(=O)O)c5cc(S(=O)(=O)O)cc(S(=O)(=O)O)c45)ccc3C)c2)c1 [SURAMIN] | – | – | – | IC50 (Trypanosoma brucei): 1400 nM
17 | C=CCCCCC(=O)N(C)[C@H](C(=O)N(C)[C@H](C(=O)N(C)[C@H](C(=O)N(C)[C@@H](C)C(=O)N(C)[C@@H](Cc1ccccc1)C(=O)O)C(C)C)C(C)C)C(C)C (X3-[NMeV][NMeV][NMeV][NMeA][NMeF]-OH) | > 70 µM | 2600 nM | > 27 | –
18 | C=CCCCC[C@@H](C)C(=O)N(C)[C@H](C(=O)N(C)[C@H](C(=O)N[C@H](C(=O)N(C)[C@@H](C)C(=O)N(C)[C@@H](Cc1ccccc1)C(N)=O)C(C)C)C(C)C)C(C)C [ALMIRAMIDE C] ({Octanoyl(2R-Me,7,8-dehydro)}-[NMeV][NMeV]V[NMeA][NMeF]-NH2) | 33.1 µM | 3000 nM | 11 | –
19 | Nc1nc(N)nc(Nc2ccc([As]3SCC(CO)S3)cc2)n1 (stereo unspecified) [MELARSOPROL] | – | – | – | IC50 (Trypanosoma brucei): 10 nM
20 | Cc1cc(C)n2c1C=C1C=CC(CCC(=O)NCCNC(=O)CCc3ccccc3)=[N+]1[B-]2(F)F | – | – | – | Activity [9]: inactive
21 | C=CCCCCCC(=O)N(C)[C@H](C(=O)N(C)[C@H](C(=O)N(C)[C@H](C(=O)N(C)[C@@H](C)C(=O)N(C)[C@@H](Cc1ccccc1)C(=O)O)C(C)C)C(C)C)C(C)C ({Oct(7)enoyl}-[NMeV][NMeV][NMeV][NMeA][NMeF]-OH) | 192 µM | > 13700 nM | – | –
22 | C#CCCCCCC(=O)N(C)[C@H](C(=O)N(C)[C@H](C(=O)N(C)[C@H](C(=O)N(C)[C@@H](C)C(=O)N(C)[C@@H](Cc1ccccc1)C(=O)N(C)C)C(C)C)C(C)C)C(C)C ({Oct(7)ynoyl}-[NMeV][NMeV][NMeV][NMeA][NMeF]-NMe2) | 159 µM | 600 nM | 270 | –
23 | C=CCCCCCC(=O)N(C)[C@H](C(=O)N(C)[C@H](C(=O)N(C)[C@H](C(=O)N(C)[C@@H](C)C(=O)N(C)[C@@H](Cc1ccccc1)C(=O)N(C)CCCCCCCCC(=O)OC)C(C)C)C(C)C)C(C)C ({Oct(7)enoyl}-[NMeV][NMeV][NMeV][NMeA][NMeF]-X5) | – | 700 nM | – | –
24 | C#CCCCCC(=O)N(C)[C@H](C(=O)N(C)[C@H](C(=O)N(C)[C@H](C(=O)N(C)[C@@H](C)C(=O)N(C)[C@@H](Cc1ccccc1)C(=O)OC)C(C)C)C(C)C)C(C)C (Hept6ynoyl-[NMeV][NMeV][NMeV][NMeA][NMeF]-OMe) | 41.4 µM | 600 nM | 69 | –

From ChEMBL document CHEMBL2331458, “Examination of the mode of action of the almiramide family of natural products against the kinetoplastid parasite Trypanosoma brucei” (J Nat Prod, 2013)
